This note sets out measurements from ChEMBL document CHEMBL4513216, “Probing the Open Global Health Chemical Diversity Library for Multistage-Active Starting Points for Next-Generation Antimalarials” (ACS Infect Dis, 2020).

The nature of the data set: Toxicity liver stage against HepG2, at 10uM. The class given is cell-based. The arrangement: test concentration 10 uM, cell line HepG2-A16-CD81EGFP. As to conditions: human, HepG2-A16-CD81EGFP cells; read-out: INHIBITION
The gist of the method: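 Uninfected HepG2-A16-CD81EGFP cells, 3 × 10^3 per well, 1536-well, plated on prespotted compound at 10 μM final, parasite-free screening media added to match infected plates; puromycin 10 μM positive, DMSO 0.5% negative; run in parallel with 48 h PbLuc assay at 37 °C, 5% CO2; viability by CellTiter-Glo luminescence, normalized to controls.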
For the molecule `Cn1nc(C2CCCN(Cc3ccc(F)cc3F)C2)c2nccnc21` (stereo unspecified), the cytotoxicity at 10 µM was -8.46%.

On to `CC(C)c1nnc2n1CCN(C(=O)c1ccc(S(C)(=O)=O)cc1)C2`, for which the cytotoxicity at 10 µM is -0.252%.

Take `N#Cc1cccnc1NCCC1CCN(CC(F)(F)F)CC1`: the cytotoxicity at 10 µM was found to be 11%.

Regarding `O=C(NCCNc1ncccn1)N1CCCC(C(F)(F)F)C1` (stereo unspecified), the cytotoxicity at 10 µM worked out at 1.05%.

`CCc1nc(C2CCCN2C(=O)c2csc(NC(C)=O)n2)no1` (stereo unspecified): the cytotoxicity at 10 µM is -5.12%.

For `Cc1occc1C(=O)Nc1cc(N2CCNC2=O)ccc1Cl`, the cytotoxicity at 10 µM was found to be 8.56%.

With `CN(Cc1ccsc1)C(=O)CNC(=O)N1CCc2ccccc2C1`, the cytotoxicity at 10 µM is -2.9%.

Regarding `Cc1cc(C)c2c(c1)C(NCc1c(C)nn(C)c1N(C)C)CCO2` (stereo unspecified), the cytotoxicity at 10 µM is -4.07%.

Regarding `Cc1nonc1CN1CC[C@@](O)(C2CCC2)[C@H](C)C1`, the cytotoxicity at 10 µM stood at 17.5%.

In the case of `CCCN(Cc1ccc(S(=O)(=O)NC)cc1)Cc1ccccc1OC`, the cytotoxicity at 10 µM is -0.89%.

In the case of `Cc1cnn(CCNCC(O)COc2ccc(Cl)cc2)c1` (stereo unspecified), the cytotoxicity at 10 µM is -12.6%.

As to `COCCCn1c(CN2CCCC(O)C2)cnc1S(=O)(=O)C1CCCC1` (stereo unspecified), the cytotoxicity at 10 µM is -13.5%.

`CCC(=O)N1CCC2(CC1)CN(CCO)Cc1ccccc12`: the cytotoxicity at 10 µM stood at 5.23%.

Turning to `N#Cc1ccnc(N2CCN(CC(O)c3ccc(F)cc3)CC2)c1` (stereo unspecified), the cytotoxicity at 10 µM came to 2.99%.

In the case of `c1cnc(N2C[C@H]3CCN(CCN4CCCC4)C[C@H]3C2)cn1`, the cytotoxicity at 10 µM is -114%.

With `Cc1ccc(Cl)c2c1C1(NC(=O)c3cccnc3N1)C(=O)N2` (stereo unspecified), the cytotoxicity at 10 µM was found to be 11.9%.

As to `CCn1ccnc1CN1C[C@@H](CN2CCCC2)[C@@H](CO)C1`, the cytotoxicity at 10 µM is -9.96%.

Take `CCn1cc(S(=O)(=O)N2CCC(C)CC2)c(C)n1`: the cytotoxicity at 10 µM is 8.44%.

Turning to `Cc1ccc(CNc2ccccc2SCCC(N)=O)s1`, the cytotoxicity at 10 µM is 10.6%.

As to `CC(C)C(=O)N1CCOC[C@H](Oc2ccc(C(F)(F)F)cc2)C1`, the cytotoxicity at 10 µM was found to be 4.53%.

As for `O=C(c1ccco1)N1CCC2(CC1)CCN(c1ncccn1)CC2`, the cytotoxicity at 10 µM worked out at 4.59%.

Consider `Cn1ccnc1CN(CCCO)C1CCCc2ccccc21` (stereo unspecified), for which the cytotoxicity at 10 µM was -6.91%.

With `CCC(O)CN1CCN(C(=O)Cc2cc(C)ccc2OC)CC1` (stereo unspecified), the cytotoxicity at 10 µM is -30.9%.

Turning to `COCc1cc(N(C)Cc2c(C)nn(C)c2C)n2nccc2n1`, the cytotoxicity at 10 µM came out at 2.45%.

Take `Cc1ccccc1CS(=O)(=O)CC(=O)NC1CCCCNC1=O` (stereo unspecified): the cytotoxicity at 10 µM was -7.23%.

As to `CNC(=O)N1CCC2(CC1)c1ncc(C)n1CCN2C`, the cytotoxicity at 10 µM worked out at 5.22%.

For the molecule `CC(=O)N1CCC(N2CC(Cc3nccc4ccn(C)c34)C2)CC1`, the cytotoxicity at 10 µM is 17.7%.

In the case of `CCc1nc(CN2CCCN(C(=O)c3cc(C)on3)CC2)cs1`, the cytotoxicity at 10 µM was -7.81%.

Turning to `CN(Cc1nc(C2CC2)no1)C1CCS(=O)(=O)C1` (stereo unspecified), the cytotoxicity at 10 µM worked out at 13.2%.

In the case of `CC1COCCN1Cc1nc(-c2cccs2)no1` (stereo unspecified), the cytotoxicity at 10 µM was -7.79%.

For the molecule `CCOc1ccc(NC(C)c2nnnn2-c2ccccc2)cc1CO` (stereo unspecified), the cytotoxicity at 10 µM was -5%.

On to `c1ncn(CC2CCCCN2Cc2csc(C3CCCC3)n2)n1` (stereo unspecified), for which the cytotoxicity at 10 µM is -6.44%.

Turning to `CCC(CO)N(Cc1ccccn1)C(=O)c1ccc(=O)[nH]c1` (stereo unspecified), the cytotoxicity at 10 µM is -0.65%.

For `CN(Cc1ccco1)C1CCC12CCN(C(=O)c1ccnnc1)CC2` (stereo unspecified), the cytotoxicity at 10 µM was 0.081%.

For the molecule `Cc1cc(=O)[nH]c(-n2nc(C)c(CCC(=O)Nc3nc(C)cs3)c2C)n1`, the cytotoxicity at 10 µM came to 5.61%.

`CC(CN1CCCC1=O)NC(=O)Nc1cccnc1-n1cccn1` (stereo unspecified): the cytotoxicity at 10 µM was -170%.

In the case of `CC(C)C(=O)N1CCC2(CCN2CC2CC2)C1` (stereo unspecified), the cytotoxicity at 10 µM turned out to be 8.98%.

As for `CO[C@H]1CN(C)S(=O)(=O)[C@@]12CCN(Cc1ccccc1)C2`, the cytotoxicity at 10 µM was found to be 1.79%.

As for `CC(C)c1n[nH]c(C2CN(CC(=O)N(C)Cc3ccco3)CCO2)n1` (stereo unspecified), the cytotoxicity at 10 µM was -5.92%.

As for `CCOCC1COCCC12CCN(C(=O)CC1=CCCCC1)CC2` (stereo unspecified), the cytotoxicity at 10 µM worked out at 2.99%.

`CCOC1COC2(CCN(Cc3cccc(C)n3)CC2)C1` (stereo unspecified): the cytotoxicity at 10 µM was 11.8%.

As for `Cc1cnc(C(=O)N2CCCC(n3ccnc3C)C2)cn1` (stereo unspecified), the cytotoxicity at 10 µM is -10.8%.

Turning to `CCc1cc(N2CCC(n3cc(C(=O)NC4CC4)nn3)CC2)ncn1`, the cytotoxicity at 10 µM is 27.7%.

In the case of `Cc1nccc(C(=O)N2CCOC(c3nc(C(C)C)n[nH]3)C2)n1` (stereo unspecified), the cytotoxicity at 10 µM was -15.7%.

Turning to `Cc1c[nH]c(CN2CCCCC2CCn2cccn2)c(C)c1=O` (stereo unspecified), the cytotoxicity at 10 µM amounted to 3.69%.

Take `N#Cc1ncn(CC(=O)Nc2cc(Cl)ccc2F)n1`: the cytotoxicity at 10 µM is -2.75%.

Regarding `O=C1CC(CNc2cncc(Br)c2)c2ccccc2N1` (stereo unspecified), the cytotoxicity at 10 µM was -5.19%.

Turning to `c1[nH]c(CC2CCCC2)nc1CN1CCCC2(CCOC2)C1` (stereo unspecified), the cytotoxicity at 10 µM was -9.12%.

For `CSc1ncccc1C(=O)N(C)CCc1scnc1C`, the cytotoxicity at 10 µM was determined as 4.23%.

For the molecule `COC(=O)N1CCCCC1C(=O)N(C)Cc1cc(-c2cccnc2)no1` (stereo unspecified), the cytotoxicity at 10 µM was determined as 0.83%.

Take `c1ncc2c(n1)CN(Cc1nc(-c3ccoc3)no1)CC2`: the cytotoxicity at 10 µM is -10.2%.

On to `CC(O)CN1CCc2[nH]nc(C(c3ccccc3)c3ccccc3)c2C1` (stereo unspecified), for which the cytotoxicity at 10 µM is -0.481%.

`Cc1c(Cl)cccc1S(=O)(=O)N1CCC2(CC1)OCCS2`: the cytotoxicity at 10 µM is 4.19%.

On to `CC(=O)N1CCN(C(=O)c2cc(C(C)C)no2)[C@H]2CS(=O)(=O)C[C@H]21`, for which the cytotoxicity at 10 µM is -7.8%.

In the case of `CC[C@@H]1N(Cc2ccncc2)CCC[C@]12CCC(=O)N2CCOC`, the cytotoxicity at 10 µM was determined as 11.5%.

`Cc1cccc(CO[C@@H]2C[C@H]3CN(C(=O)c4cnccn4)CCN3C2)n1`: the cytotoxicity at 10 µM was -1.79%.

Consider `CCN1C(=O)C2(CCOCC2)c2cc(NC(=O)c3ccco3)ccc21`, for which the cytotoxicity at 10 µM is -10.3%.

As to `O=C(C1=NN(Cc2ccccc2)c2ccccc2S1(=O)=O)N1CCCC1`, the cytotoxicity at 10 µM is -4.65%.

Turning to `NC(=O)CN1CCN(CC2CC2)c2ccccc21`, the cytotoxicity at 10 µM is 3.92%.

Regarding `Cc1c(C)n2c(SCC(=O)N3CCCCCC3)nnc2[nH]c1=O`, the cytotoxicity at 10 µM was 0.0868%.

Consider `COc1ccccc1NC(=O)NCC(O)(c1ccccc1)C1CC1` (stereo unspecified), for which the cytotoxicity at 10 µM was -19.5%.

As to `COc1ccccc1CC(=O)N1CCC(NCc2ccc(C)o2)CC1`, the cytotoxicity at 10 µM was -5.28%.

For the molecule `CS(=O)(=O)Cc1nc(CNc2c(F)cc(F)cc2F)cs1`, the cytotoxicity at 10 µM is -4.73%.

Regarding `Cc1nnc(CN(C)CC(=O)N2CCCC(C(F)(F)F)C2)n1C` (stereo unspecified), the cytotoxicity at 10 µM came to 4.49%.

Regarding `Cc1nc(N(C)C)nc(-c2cccc(-c3ccn(CCCF)n3)c2)c1C`, the cytotoxicity at 10 µM turned out to be 3.7%.

As to `CC(NC(=O)NCCCn1cncn1)c1ccc(C(F)(F)F)cc1` (stereo unspecified), the cytotoxicity at 10 µM was -7.1%.

As to `Cn1cc(NS(=O)(=O)c2ccc(F)c(F)c2)ccc1=O`, the cytotoxicity at 10 µM is -9.59%.

For `Cc1cc(F)cc(NC(=O)N(C)CC(C)(CO)CO)c1`, the cytotoxicity at 10 µM is -1.44%.

Take `Cc1ccc(-c2cc(CN3CCCC(Cn4cncn4)C3)on2)cc1` (stereo unspecified): the cytotoxicity at 10 µM was -11.8%.

For `Cc1cc(CN2CCN(Cc3ccccc3F)CC2)no1`, the cytotoxicity at 10 µM was found to be 4.51%.

On to `FC(F)(F)c1cccnc1N1CCC(OC2CCOCC2)CC1`, for which the cytotoxicity at 10 µM was -8.44%.

On to `COCc1nc(C(=O)NS(=O)(=O)c2ccc(C)c(C)c2)cs1`, for which the cytotoxicity at 10 µM was -8%.

`Cc1noc(C)c1CN1CCO[C@H]2CN(Cc3cccc(F)c3)C[C@H]21`: the cytotoxicity at 10 µM was -99.8%.

In the case of `Cn1cccc1C(=O)NC1(C(=O)NCC2CC2)CCCC1`, the cytotoxicity at 10 µM was -3.29%.

Consider `c1ncn(Cc2nnc(C3CCN(CC4CC4)CC3)n2C2CC2)n1`, for which the cytotoxicity at 10 µM stood at 5.2%.

As to `CN(C)c1cccc(C(=O)N2CCc3ccc(=O)[nH]c3CC2)c1`, the cytotoxicity at 10 µM was determined as 9.23%.

For `COc1cccc(N2CC3(CCN(C(=O)NC(C)C)C3)CC2=O)c1` (stereo unspecified), the cytotoxicity at 10 µM amounted to 3.52%.

In the case of `CC(C)NC(=O)NC[C@H]1C[C@@H]2CCN1C[C@@H]2CN(C)c1ccccc1`, the cytotoxicity at 10 µM was 1.95%.

For the molecule `CC(=O)N(Cc1noc(C)n1)C1CCN(Cc2ccccc2C#N)C1` (stereo unspecified), the cytotoxicity at 10 µM is -1.76%.

For `CCN(C)C[C@H]1CC[C@@H](Cc2ccc3c(cnn3C)c2)O1`, the cytotoxicity at 10 µM is -0.957%.

For the molecule `CN(C)CCNc1cc(-c2ncccn2)c2cc[nH]c2n1`, the cytotoxicity at 10 µM stood at 6.39%.

For `CC(=O)N1CCCC1c1ccc(Br)cn1` (stereo unspecified), the cytotoxicity at 10 µM was determined as 4.29%.

Take `COc1ccc(CNc2nc(C3CC3)nc3c(C)nn(C)c23)cc1`: the cytotoxicity at 10 µM is 5.4%.

With `CCOCC1CN(Cc2ccc(F)cc2)Cc2nn(C)cc21` (stereo unspecified), the cytotoxicity at 10 µM is -83.3%.

Consider `CCOc1ccccc1CC(=O)N1C[C@@H](C(=O)O)[C@H](c2ccncc2)C1`, for which the cytotoxicity at 10 µM turned out to be 9.15%.

Take `O=C1CO[C@@H]2CN(S(=O)(=O)c3ccccc3F)C[C@H]2N1`: the cytotoxicity at 10 µM turned out to be 0.0416%.

With `Cn1cc(CN2C[C@H](N3CCOCC3)[C@@H]3OCCC[C@@H]32)cn1`, the cytotoxicity at 10 µM amounted to 5.02%.

Consider `O=C(NC[C@]12COC[C@H]1CN(Cc1nccs1)C2)N1CCCC1`, for which the cytotoxicity at 10 µM was -7.27%.

As to `CCOc1ncccc1NC(=O)NC1CCCN(c2ncccn2)C1` (stereo unspecified), the cytotoxicity at 10 µM is -10.6%.

Regarding `Fc1cnc(N2CCN(Cc3ccc(-c4cc[nH]n4)o3)CC2)nc1`, the cytotoxicity at 10 µM was -6%.

For `COC(=O)CC1CN(Cc2c(Cl)ccc3cccnc23)CCO1` (stereo unspecified), the cytotoxicity at 10 µM was 8.36%.

For the molecule `COc1nn(C)c2c1CCCN(S(=O)(=O)c1cccc(C)c1)C2`, the cytotoxicity at 10 µM is -133%.

With `NC(=O)[C@@H]1CCCN1C(=O)c1csc(-c2ccc(C(F)(F)F)cc2)n1`, the cytotoxicity at 10 µM was -2%.

As for `CC(C)c1cc(C2CCCN2C(=O)c2cn3ccsc3n2)no1` (stereo unspecified), the cytotoxicity at 10 µM was -2.33%.

For `O=C(c1cnc(Nc2ccccc2)nc1)N1CCCC2(CCNC2)C1` (stereo unspecified), the cytotoxicity at 10 µM is -6.57%.

For the molecule `CC(SCc1cc(Br)cc2cccnc12)C(N)=O` (stereo unspecified), the cytotoxicity at 10 µM was determined as 11.7%.
